Assay results from the array DNA melting data of Ke et al. (doi:10.1101/2024.01.08.574731).

Columns and labels:
[1] = melting temperature; fluorescence melt of hairpins on a sequencing array, two-state fit, raised by 9.35 °C to match UV melts; conditions: sodium 0.088 M
Outline: (§1)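 Melting temperature and folding enthalpy were obtained by bootstrapped two-state fitting. Fits used Cy3 fluorescence of library hairpins with annealed Cy3 and quencher oligos on a sequenced MiSeq flow cell, imaged in 50 mM Na-HEPES pH 8.0, 25 mM NaCl in 2.5 °C steps up to 60 °C and normalised to pre-quench Cy3 and control constructs. Four replicates were combined by inverse-variance weighting, and fitted temperatures were raised by 9.35 °C to match UV melts.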

[2] = folding enthalpy; higher = less favourable; fluorescence melt of hairpins on a sequencing array, two-state fit; conditions: sodium 0.088 M
Outline: as §1

Sequence	Tm [1] [°C]	folding enthalpy [2] [kcal/mol]
GGTGAGCCGAAAGGCACC (((..(((....))))))	44.3	-13.2
GGGTGCGGAAACGTACCC ((((.((....)).))))	61.2	-41.5
GCACCTACGAAAGTATGC (((..(((....))))))	27.3	-13.5
GCTGTGCGAAAGCCCCGC ((.(.((....)).).))	31.1	-12.5
GATCTATGACTAGATC ((((((....))))))	37.1	-26.7
GGCGTCGAAAGACAGCC ((((((....))).)))	63.7	-34.3
GGGAATCGAAAGATCCC (((.(((....))))))	49.7	-24.6
GATCTGCACACAGATC ((((((....))))))	51.6	-43.9
GGTAGCGAAAGCTCTACC ((((((....)))..)))	38.1	-16.4
GCAGAGCGAAAGCCTTGC (((..((....))..)))	43.5	-14.5
GGTTAACGAAAGTTTACC (((.(((....))).)))	45.2	-33.3
GGAGGGCGAAAGCCATCC (((.(((....))).)))	66.3	-33.8
GACCCCGAAAGGGAGTC ((((((....))).)))	56.5	-23
GATCATACCTATGATC ((((((....))))))	48.6	-41.5
GGTTCAGGAAACTGGACC (((.(((....))).)))	50.7	-44.8
GATCCATCAGTGGATC ((((((....))))))	51.6	-34.9
GGGCCACGAAAGTGTCCC (((.(((....))).)))	57.3	-45.3
GATCGTCGTACGATC ((((((...))))))	60.4	-29.3
GCTTCGCGAAAGCCCAGC (((..((....))..)))	31.2	-7.98
GGTGTGGGAAACCACGTC (..((((....))))..)	39.3	-13
GAGGGTGGAAACGCCCTC (((((.(....).)))))	57.6	-44.3
GGATAAACGAAAGTTTCC (((..(((....))))))	27.7	-17.1
GTGATCCGAAAGGAACAC (((.(((....))).)))	53.6	-27.5

Sequence	Tm [1] [°C]	folding enthalpy [2] [kcal/mol]
GGGACGTCGAAAGACCCC (((..(((....))))))	41	-18.4
GCCGCCGAAAGGCAGGGC ((((((....)))..)))	66.8	-20.3
GCCGCCGAAAGGCTGGC ((((((....))).)))	69.2	-20.8
GCTCTAGGAAACTAGGGC ((.((((....)))).))	47.1	-32.7
GTAGTAGCGAAAGCTTAC (((..(((....))))))	30.5	-11.3
GCGACGTTTCGC ((((....))))	47.8	-17.9
GACTTTGGAAACAAGGTC (((.(((....))).)))	41.8	-38.1
GATCTTGGACAAGATC ((((((....))))))	50.8	-41.8
GATGTCGAAAGACATC ((((((....))))))	66.3	-36.3
GATGTTGGAAACAGCATC ((((.((....)).))))	45.5	-25
GCTTCGCCGAAAGGCAGC (((..(((....))))))	40.9	-10.4
GTCCCCGGAAACAGGGAC (((((.(....).)))))	48.6	-39.9
GCGGTATCGAAAGATCGC (((..(((....))))))	47.1	-24.1
GATCATTGTTATGATC ((((((....))))))	47.3	-37
GGCTCCGAAAGGAGTGCC ((((((....)))..)))	50	-14.5
GCTAATACGAAAGTAAGC (((..(((....))))))	29.5	-14.1
GAAGAGCGAAAGCTGTTC (((.(((....))).)))	49.2	-24.9
GATCTTGGCTAAGATC ((((((....))))))	48.2	-45.1
GTCTTATCGAAAGATGAC (((..(((....))))))	28.5	-20.1
GTATGGGGAAACCCATAC (((((((....)))))))	59	-33.5
GGTCCCGAAAGGGTTACC ((((((....)))..)))	39.6	-15.4
GACAGCGAAAGCTGAGTC ((((((....)))..)))	39.2	-8.14
GCGTCCGAAAGGATCCGC ((((((....)))..)))	44.7	-21.2

Sequence	Tm [1] [°C]	folding enthalpy [2] [kcal/mol]
GTTTACGAAAGTAAAAAC ((((((....)))..)))	29.5	-12
GGATACACGAAAGTGTCC (((..(((....))))))	35.9	-12
GGCCACCGAAAGGTAGCC (((.(((....))).)))	57.5	-38.3
GCTCCGCGAAAGCCAAGC (((..((....))..)))	26.1	-8.28
GCTTAGACGAAAGTCAGC (((..(((....))))))	41.6	-18.2
GTGAAGAAATTCAC (((((....)))))	38.3	-18.8
GATCCGCCTTCGGATC ((((((....))))))	55.9	-44.3
GCGACGACGAAAGTCCGC (((..(((....))))))	51.4	-24.7
GATCTTCGCAAAGATC ((((((....))))))	45.5	-28.3
GCAATGCGAAAGCACGGC ((..(((....)))..))	36.3	-19.9
GAGGTGCCGAAAGGCCTC (((..(((....))))))	37.5	-10.8
GGAGTGACGAAAGTCTCC (((..(((....))))))	38.8	-18
GGGATCGAAAGATTTCCC ((((((....)))..)))	32.3	-19
GATCCCCTGGGGATC ((((((...))))))	64.8	-32.8
GGAAATCCGAAAGGATCC (((..(((....))))))	35.4	-13.1
GCTAGCCGAAAGGCCAGC (((.(((....))).)))	54.3	-20.8
GCGACTCCGAAAGGACGC (((..(((....))))))	46.7	-25.6
GCGACGCGAAAGCATTGC ((.(.((....)).).))	40.5	-19.2
GATCTTTGGCAAGATC ((((((....))))))	40	-29
GCGGATTCCCGC ((((....))))	55	-20.8
GCAGAAGGAAACCTCTGC (((((.(....).)))))	45.2	-28.2
CGTTCCGGAAACGGGACG (((.(((....))).)))	57.6	-42.9
GCTGACGAAAGTCCGAGC ((((((....)))..)))	37.6	-17.6

Sequence	Tm [1] [°C]	folding enthalpy [2] [kcal/mol]
GATCTGACTCCAGATC ((((((....))))))	46.6	-33.9
GATGATGGAAACATTGTC ((..(((....)))..))	28.8	-27.9
GGATCCCGAAAGGGGTCC (((.(((....))).)))	65.8	-39.3
GATCGTCGTGACGATC ((((((....))))))	63.4	-50
GGGTCCGAAAGGACACCC ((((((....)))..)))	55.5	-11
GGCTGGTCGAAAGACGCC (((..(((....))))))	52.1	-27
GATCGACCATTCGATC ((((((....))))))	50.1	-39.6
GATCAACAGATTGATC ((((((....))))))	40.4	-30.1
GATCGCCAGGCGATC ((((((...))))))	67.1	-35.1
ACAACGAAAGTTGT (((((....)))))	53.6	-21.6
GAAAGCCCGAAAGGGTTC (((..(((....))))))	27.9	-10.6
GCTGATGGAAACACCAGC ((((.((....)).))))	45.9	-30.8
GCTCTCGAAAGAGTCAGC ((((((....)))..)))	32.9	-14.7
GCTGACGAAAGTCGAGC ((((((....))).)))	54.6	-37.7
GTCGAGCGAAAGCTGGAC (((.(((....))).)))	56.1	-28.9
GCTGCGCGAAAGCTCCGC ((.(.((....)).).))	38.5	-12.3
GGCAGCGAAAGCTTAGCC ((((((....)))..)))	51.7	-25.7
GCTTCCGAAAGGAGGAGC ((((((....)))..)))	39.1	-21
GATCTCATAGGAGATC ((((((....))))))	51.2	-38.1
GATCGCAAGAGCGATC ((((((....))))))	67.8	-34
GTCGCCGGAAACGGTGAC (((.(((....))).)))	63.7	-41.5
AACCTGAAAAGGTT (((((....)))))	45.5	-20
GATCGACTATTCGATC ((((((....))))))	50.5	-38.4
